Screens as filed in PubChem BioAssay.
RGS4 act: potentiators or activators of RGS4; HEK293 M3R/inducible RGS4, carbachol calcium flux Fluo4; active compounds read low; B-score at 10 µM; 310,000 compounds, 0.92% hits; AID 463111;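 active = B-score of the integrated calcium signal more than 4 SD below the library mean, with starting fluorescence not abnormally high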;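 also: negative B-score means reduced calcium response which marks RGS4 activation or potentiation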
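System: HEK293 FlpIn-TREx cells, stable M3R, doxycycline-inducible RGS4. Timing: overnight RGS4 induction, 30 min dye load 37 °C, 20 min compound RT. Also added: carbachol, ECmax concentration. Measured by: Fluo4 fluorescence kinetic imaging of calcium. Evaluation: integrated calcium ratio converted to B score.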
MrgX1 agonist: agonists of human MrgX1 receptor. 310,000 compounds, 0.44% hits. B-score at 10 µM. AID 588627. MrgX1-HEK293 cells, Fluo-4 calcium fluorescence, agonist mode; active compounds read high. Q96LB2;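 active = calcium response B-score plate-corrected fluorescence ratio at least 3 library SD, with starting fluorescence B-score inside 5 SD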
Target sequence (Q96LB2 whole entry, looked up): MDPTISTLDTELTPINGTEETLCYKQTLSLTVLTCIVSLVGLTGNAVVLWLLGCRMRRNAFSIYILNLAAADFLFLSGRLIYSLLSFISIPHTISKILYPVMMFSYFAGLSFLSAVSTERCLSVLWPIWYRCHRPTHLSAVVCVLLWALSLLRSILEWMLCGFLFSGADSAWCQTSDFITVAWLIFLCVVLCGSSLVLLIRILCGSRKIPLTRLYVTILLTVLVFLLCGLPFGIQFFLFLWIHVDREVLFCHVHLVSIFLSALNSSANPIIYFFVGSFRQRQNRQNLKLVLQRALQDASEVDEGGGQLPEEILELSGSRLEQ
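System – MrgX1-expressing HEK293 cells · Incubation – cells plated overnight, dye loaded 0.5 h 37 °C, 0.5 h room temperature · Technique – kinetic Fluo-4 NW fluorescence of intracellular calcium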
RGS4 inh: inhibitors of human RGS4; P49798; HEK293 M3R/RGS4 inducible, Fluo-4 calcium flux; active compounds read high; triggered by carbachol at its EC20; B-score at 10 µM; 310,000 compounds, 0.45% hits; AID 463165;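 active = B-score, a plate-corrected calcium signal, over three deviations above library mean, with baseline fluorescence within five deviations of library mean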;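 also: RGS4 expression induced by doxycycline in cells with stable M3 receptor; B-score is computed from the integrated fluorescence ratio over baseline after carbachol; higher B-score means a larger calcium signal and so more RGS4 inhibition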
Target sequence (P49798 whole entry, looked up): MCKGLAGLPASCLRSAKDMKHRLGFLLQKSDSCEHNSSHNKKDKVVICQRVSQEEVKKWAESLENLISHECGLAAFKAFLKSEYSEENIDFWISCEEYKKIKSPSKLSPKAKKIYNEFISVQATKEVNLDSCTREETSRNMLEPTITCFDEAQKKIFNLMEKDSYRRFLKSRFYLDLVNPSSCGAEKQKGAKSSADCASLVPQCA
MrgX1 antagonist: antagonists of human MrgX1 receptor; AID 588676; B-score at 10 µM; Q96LB2; 310,000 compounds, 1.3% hits; MRGX1-HEK293 calcium flux, Fluo-4, BAM8-22 antagonism; active compounds read low;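 active = calcium-response B-score plate-corrected more than 3 library SD below zero, starting fluorescence within 5 deviations, no agonist response on first addition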;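 also: peak minus trough fluorescence over baseline after final BAM8-22 challenge near maximal dose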
MrgX1 PAM: human MrgX1 positive allosteric modulation, primary screen; Q96LB2; MrgX1-HEK293, Fluo-4 calcium flux, FDSS; active compounds read high; B-score at 10 µM; 310,000 compounds, 0.63% hits;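 active = plate-corrected calcium response at least 3 library SD above typical, normal starting fluorescence, not activating the receptor alone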;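 also: compound read alongside a low EC10 to EC30 dose of BAM8-22 agonist; peak minus trough fluorescence over baseline measured at the second addition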
RGS4 inh valid: validation of RGS4 inhibitors. AID 492999. calcium response, % at 10 µM. HEK293 M3R/RGS4, carbachol calcium Fluo-4 fluorescence; carbachol added at its EC20; 0 = buffer wells, 100 = carbachol control. shares compounds with RGS4 inh. 1,700 compounds, 65% hits;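 active = duplicate-averaged calcium response above the buffer-only control mean plus 5 SD of those controls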;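 also: integrated fluorescence ratio F max minus min over baseline F0; higher response in RGS4-induced cells means RGS4 inhibition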
M3R Ca ctr: counter-screen for RGS4 inhibitors: effect in non-induced cells; shares compounds with RGS4 inh; HEK293 M3R non-induced, carbachol calcium Fluo-4; submaximal (EC20) carbachol stimulus; buffer wells 0%, carbachol control wells 100%; activity (percent), % at 10 µM; 1,900 compounds, 20% hits; AID 493000; call rule not given here;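 also: RGS4 induction absent so cells express M3R without RGS4; higher means more calcium signal and flags a non-specific hit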
M3R basal Ca ctr: second RGS4 inhibitor counter-screen in uninduced cells lacking carbachol. shares compounds with RGS4 inh. HEK293 M3R/RGS4 non-induced, Fluo-4 calcium, no carbachol; normalised: buffer wells 0%, carbachol wells 100%. calcium response (agonist-mode artifact), % at 10 µM. 1,900 compounds, 22% hits;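 active = duplicate-averaged calcium rise in uninduced cells above buffer wells' mean plus 5 SD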
Large screens that a line does not name were inactive (follow-up assays come after a bar, where shown). This is a sample that favours compounds with a hit; in the whole collection about 3.5% have one here.

C=CCSc1nc2ccccc2n1C(=O)/C=C/c1ccc(OC)c(OC)c1	none | M3R Ca ctr inactive | M3R basal Ca ctr 12.5%
CC1(C)CN(C(Cc2ccccc2)C(N)=O)C1=O (stereo not drawn)	none
CCn1c2ccccc2c2cc(NC(=O)CSc3nnc(-c4cccc(OC)c4)n3N)ccc21	none | M3R Ca ctr inactive | M3R basal Ca ctr inactive
O=C1c2cc(O)cc(O)c2C(=O)c2c1cc(O)c([C@@H](CO)CCO)c2O	RGS4 inh 6.3 | RGS4 inh valid 17.5% | M3R Ca ctr inactive | M3R basal Ca ctr 67.0%
CCC1CN(C(=O)N2CCC(C(=O)NCCc3ccccc3OC)CC2)c2ccccc2O1 (stereo not drawn)	none
CCCCN(CC)C(=O)Cn1ncc2c3ccccc3n(CCC)c2c1=O	none
O=C(COc1cccc(Br)c1)N/N=C/C(=O)c1ccccc1	RGS4 inh 4.69 | RGS4 inh valid 8.0% | M3R Ca ctr inactive | M3R basal Ca ctr inactive
CC1=NN(c2ccc(C(=O)O)cc2)C(=O)/C1=C\c1ccc(OC(=O)c2cccs2)cc1	RGS4 inh 13.2 | RGS4 inh valid 23.5% | M3R Ca ctr inactive | M3R basal Ca ctr inactive
CCn1nc(NS(=O)(=O)c2ccc([N+](=O)[O-])cc2)c2cc3ccccc3nc21	none | M3R Ca ctr inactive | M3R basal Ca ctr inactive
COc1cc(/C=C2/SC(=S)N(Cc3ccccc3)C2=O)ccc1O	RGS4 inh 6.4, MrgX1 PAM 11 | RGS4 inh valid 12% | M3R Ca ctr inactive | M3R basal Ca ctr 34%
COc1cccc(N/C(N)=N/c2nc(CSc3ccccn3)cc(=O)[nH]2)c1	none
CSc1nc(N(CCO)CCO)c2sc3nc(-c4ccco4)c4c(c3c2n1)CCC4	none (no result: MrgX1 agonist, MrgX1 antagonist, MrgX1 PAM) | RGS4 inh valid inactive | M3R Ca ctr inactive | M3R basal Ca ctr inactive
COc1ccc(C)cc1S(=O)(=O)N(CC(=O)N1CCCC1)c1ccc(C)cc1	none
COc1cc(/C=C2\S/C(=N/S(=O)(=O)c3ccc(C)cc3)NC2=O)c([N+](=O)[O-])cc1OC	none | RGS4 inh valid inactive | M3R Ca ctr 38% | M3R basal Ca ctr inactive
CCNC(=O)COC(=O)c1sccc1C	none
O=[N+]([O-])c1c(NCCCO)cc(Sc2nc3ccccc3s2)c2nonc12	RGS4 inh 4.7 | RGS4 inh valid 9.5% | M3R Ca ctr inactive | M3R basal Ca ctr 150%
Oc1c(Cl)cc(Cl)cc1C=Nc1ccc(N2CCOCC2)cc1	RGS4 inh 4.98 | RGS4 inh valid inactive | M3R Ca ctr inactive | M3R basal Ca ctr 93.0%
Cc1ccc(NCC(=O)N/N=C/c2cccc(Oc3ccccc3)c2)cc1	RGS4 inh 13 | RGS4 inh valid 20% | M3R Ca ctr inactive | M3R basal Ca ctr inactive
Cc1ccc(C(C)NC(=S)NC2CCCCC2)c(C)c1 (stereo not drawn)	none
Cc1nc2c(=O)n(C)c(=O)n(C)c2nc1Cl	RGS4 inh 12 | RGS4 inh valid 36% | M3R Ca ctr inactive | M3R basal Ca ctr inactive
CCn1c(=O)c2c(nc(SCC(=O)N3CCC(C)CC3)n2C)n(C)c1=O	none
Cc1ccc(N2C(=O)/C(=C/c3cccnc3)SC2=S)cc1	none | M3R Ca ctr inactive | M3R basal Ca ctr inactive
O=C(Cn1ccc(C(F)(F)F)n1)N=Nc1c(O)[nH]c2ccccc12	none | M3R Ca ctr inactive | M3R basal Ca ctr inactive
Cc1ccsc1/C=N/NC(=S)NCCc1ccccc1	RGS4 inh 8.58 | RGS4 inh valid 18.0% | M3R Ca ctr inactive | M3R basal Ca ctr inactive
CN1CCC(=C2c3ccccc3C=Cc3ccccc32)CC1	none
Cc1cc(=O)[nH]c(N2CCN(Cc3ccccc3)CC2)n1	none
CCn1nc(NS(=O)(=O)c2ccc(C)cc2)c2cc3ccccc3nc21	none
Cc1ccc(S(=O)(=O)/N=C2/NC(=O)/C(=C/c3ccccc3)S2)cc1	none | RGS4 inh valid inactive | M3R Ca ctr inactive | M3R basal Ca ctr inactive
O=C(CCc1nnc(CCCc2ccccc2)o1)NCC(F)(F)F	none
COc1ccc(NS(=O)(=O)c2ccc3oc(=O)c4[nH]c(=O)c(=O)n(C)c4c3c2)cc1	none
Cc1cc(NC(=O)CSc2nnc(-c3ccco3)n2Cc2ccco2)no1	none
Oc1c(-c2cc(-c3ccco3)[nH]n2)ccc2ccccc12	RGS4 inh 12 | RGS4 inh valid 30% | M3R Ca ctr 31% | M3R basal Ca ctr inactive
COc1ccc(C(=O)Nc2ccccc2[N+](=O)[O-])cc1S(=O)(=O)N1CCOCC1	none
CCOc1ccccc1NC(=O)COC(=O)CCOc1cc(C)ccc1C	none
CCn1nc(NS(=O)(=O)c2ccccc2)c2cc3cccc(C)c3nc21	none | M3R Ca ctr inactive | M3R basal Ca ctr inactive
Oc1ccc(/C=N/Nc2ccc(C(F)(F)F)cn2)cc1	none | M3R Ca ctr inactive | M3R basal Ca ctr inactive
CCOC(=O)[C@@H]1[C@H]2COc3ccc(Br)cc3[C@@H]2N2C(=O)N(c3ccc(Cl)cc3)C(=O)[C@]12C	none | M3R Ca ctr inactive | M3R basal Ca ctr inactive
CSc1ccc(CN(C)CC(=O)Nc2c(F)cccc2F)cc1	none
CC(=O)N1c2ccc(S(=O)(=O)NCCC(=O)Nc3ccc(C)c(F)c3)cc2CC1C (stereo not drawn)	none
Nc1nn2cc(-c3ccc(Br)cc3)nc2c2ccccc12	RGS4 inh 7 | RGS4 inh valid 10% | M3R Ca ctr inactive | M3R basal Ca ctr inactive
O=C1/C(=C\c2cccc(O)c2)SC(=S)N1Cc1ccccc1	none | RGS4 inh valid inactive | M3R Ca ctr inactive | M3R basal Ca ctr inactive
